According to ChEMBL document CHEMBL5724801, “EUbOPEN Chemogenomics Library - Multiplex” (2024):
Where “and” joins values, the source holds several entries; their conditions need not be identical. Equal entries are not always repeated.

Tested on: U2OS
Test: Multiplex assay against U2OS
Format: toxicity, cell-based
Conditions: human
Method in brief: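 Four dyes were applied at seeding to live cells: Hoechst33342, BioTracker Green Microtubule Cytoskeleton Dye, MitoTracker Red and Annexin V Alexa Fluor 680. Imaging after compound addition used a CQ1 microscope at 37°C and 5% CO2. CellPathfinder machine-learning gating then sorted cells into Hoechst high-intensity objects or normal cells, normal cells into healthy, pyknosed or fragmented nuclei, and pyknosed cells into mitotic or apoptotic, with tubulin, mitochondrial-mass and membrane-permeability phenotypes given as per cents of healthy-nucleus cells.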

[1] = 12 h, 1 µM, compound concentration 1 uM
[2] = 12 h, 10 µM, compound concentration 10 uM
[3] = 24 h, 1 µM, compound concentration 1 uM
[4] = 24 h, 10 µM, compound concentration 10 uM
[5] = 48 h, 1 µM, compound concentration 1 uM
[6] = 48 h, 10 µM, compound concentration 10 uM

Cn1cc(C(=O)OCC2CCN(CCNS(C)(=O)=O)CC2)c2ccccc21
Population Apoptotic (%) [1]: 73% and 77% | Population Fragmented Nuclei (%) [1]: 27% and 20% | Population Healthy Nuclei (%) [1]: 63% and 71% | Population Hoechst High Intensity Objects (%) [1]: 3% and 0% | Population Membrane Permeable-Phenotype (%) [1]: 7% and 13% | Population Mitochondria Different-Phenotype (%) [1]: 4% and 5% | Population Mitotic Cells (%) [1]: 26% and 22% | Population Normal (%) [1]: 96% and 100% | Population Pyknosed Nuclei (%) [1]: 8% | Population Tubulin-Different-Phenotype (%) [1]: 5% and 6% | Total Cell Count [1]: 226 and 110 | Population Apoptotic (%) [2]: 53% and 57% | Population Fragmented Nuclei (%) [2]: 36% and 18% | Population Healthy Nuclei (%) [2]: 58% and 76% | Population Hoechst High Intensity Objects (%) [2]: 0% and 1% | Population Membrane Permeable-Phenotype (%) [2]: 10% and 17% | Population Mitochondria Different-Phenotype (%) [2]: 5% and 13% | Population Mitotic Cells (%) [2]: 46% and 42% | Population Normal (%) [2]: 99% and 98% | Population Pyknosed Nuclei (%) [2]: 5% | Population Tubulin-Different-Phenotype (%) [2]: 5% and 9% | Total Cell Count [2]: 252 and 137 | Population Apoptotic (%) [3]: 95% and 100% | Population Fragmented Nuclei (%) [3]: 26% and 17% | Population Healthy Nuclei (%) [3]: 65% and 78% | Population Hoechst High Intensity Objects (%) [3]: 2% and 0% | Population Membrane Permeable-Phenotype (%) [3]: 4% and 10% | Population Mitochondria Different-Phenotype (%) [3]: 2% and 5% | Population Mitotic Cells (%) [3]: 4% and 0% | Population Normal (%) [3]: 97% and 100% | Population Pyknosed Nuclei (%) [3]: 8% and 4% | Population Tubulin-Different-Phenotype (%) [3]: 3% and 6% | Total Cell Count [3]: 263 and 144 | Population Apoptotic (%) [4]: 92% and 64% | Population Fragmented Nuclei (%) [4]: 33% and 16% | Population Healthy Nuclei (%) [4]: 61% and 73% | Population Hoechst High Intensity Objects (%) [4]: 2% and 1% | Population Membrane Permeable-Phenotype (%) [4]: 11% and 12% | Population Mitochondria Different-Phenotype (%) [4]: 5% and 8% | Population Normal (%) [4]: 97% and 98% | Population Pyknosed Nuclei (%) [4]: 4% and 9% | Population Tubulin-Different-Phenotype (%) [4]: 4% and 8% | Total Cell Count [4]: 281 and 150 | Population Apoptotic (%) [5]: 91% and 57% | Population Fragmented Nuclei (%) [5]: 20% and 13% | Population Healthy Nuclei (%) [5]: 69% and 75% | Population Hoechst High Intensity Objects (%) [5]: 1% and 2% | Population Membrane Permeable-Phenotype (%) [5]: 8% and 6% | Population Mitochondria Different-Phenotype (%) [5]: 3% and 5% | Population Normal (%) [5]: 98% and 97% | Population Pyknosed Nuclei (%) [5]: 9% and 10% | Population Tubulin-Different-Phenotype (%) [5]: 5% and 4% | Total Cell Count [5]: 372 and 182 | Population Apoptotic (%) [6]: 88% and 75% | Population Healthy Nuclei (%) [6]: 58% and 79% | Population Hoechst High Intensity Objects (%) [6]: 1% and 3% | Population Membrane Permeable-Phenotype (%) [6]: 9% and 13% | Population Mitochondria Different-Phenotype (%) [6]: 4% and 6% | Population Mitotic Cells (%) [6]: 11% and 25% | Population Normal (%) [6]: 98% and 97% | Population Pyknosed Nuclei (%) [6]: 10% | Population Tubulin-Different-Phenotype (%) [6]: 7% and 5% | Total Cell Count [6]: 341 and 200

C[C@H](NC(=O)CNC(=O)c1cccc(Cl)c1)c1ccccc1
Population Apoptotic (%) [1]: 78% and 71% | Population Fragmented Nuclei (%) [1]: 26% and 20% | Population Healthy Nuclei (%) [1]: 61% and 68% | Population Hoechst High Intensity Objects (%) [1]: 3% | Population Membrane Permeable-Phenotype (%) [1]: 6% and 8% | Population Mitochondria Different-Phenotype (%) [1]: 4% and 2% | Population Mitotic Cells (%) [1]: 21% and 28% | Population Normal (%) [1]: 96% | Population Pyknosed Nuclei (%) [1]: 12% and 11% | Population Tubulin-Different-Phenotype (%) [1]: 2% | Total Cell Count [1]: 242 and 124 | Population Apoptotic (%) [2]: 68% and 66% | Population Fragmented Nuclei (%) [2]: 24% and 13% | Population Healthy Nuclei (%) [2]: 63% and 82% | Population Hoechst High Intensity Objects (%) [2]: 2% and 0% | Population Membrane Permeable-Phenotype (%) [2]: 9% and 2% | Population Mitochondria Different-Phenotype (%) [2]: 3% | Population Mitotic Cells (%) [2]: 31% and 33% | Population Normal (%) [2]: 97% and 100% | Population Pyknosed Nuclei (%) [2]: 11% and 4% | Population Tubulin-Different-Phenotype (%) [2]: 4% and 2% | Total Cell Count [2]: 198 and 150 | Population Apoptotic (%) [3]: 79% and 88% | Population Fragmented Nuclei (%) [3]: 19% | Population Healthy Nuclei (%) [3]: 71% and 69% | Population Hoechst High Intensity Objects (%) [3]: 2% | Population Membrane Permeable-Phenotype (%) [3]: 7% and 4% | Population Mitochondria Different-Phenotype (%) [3]: 2% and 4% | Population Mitotic Cells (%) [3]: 20% and 11% | Population Normal (%) [3]: 97% | Population Pyknosed Nuclei (%) [3]: 8% and 10% | Population Tubulin-Different-Phenotype (%) [3]: 2% and 0% | Total Cell Count [3]: 275 and 168 | Population Apoptotic (%) [4]: 90% and 71% | Population Fragmented Nuclei (%) [4]: 24% and 12% | Population Healthy Nuclei (%) [4]: 61% and 83% | Population Hoechst High Intensity Objects (%) [4]: 1% | Population Membrane Permeable-Phenotype (%) [4]: 6% and 4% | Population Mitochondria Different-Phenotype (%) [4]: 4% and 2% | Population Normal (%) [4]: 98% | Population Pyknosed Nuclei (%) [4]: 13% and 3% | Population Tubulin-Different-Phenotype (%) [4]: 2% and 3% | Total Cell Count [4]: 239 and 189 | Population Apoptotic (%) [5]: 74% and 100% | Population Fragmented Nuclei (%) [5]: 18% and 17% | Population Healthy Nuclei (%) [5]: 71% and 70% | Population Hoechst High Intensity Objects (%) [5]: 3% and 2% | Population Membrane Permeable-Phenotype (%) [5]: 6% and 4% | Population Mitochondria Different-Phenotype (%) [5]: 3% | Population Mitotic Cells (%) [5]: 25% and 0% | Population Normal (%) [5]: 96% and 97% | Population Pyknosed Nuclei (%) [5]: 10% and 11% | Population Tubulin-Different-Phenotype (%) [5]: 1% and 2% | Total Cell Count [5]: 401 and 205 | Population Apoptotic (%) [6]: 81% and 100% | Population Fragmented Nuclei (%) [6]: 19% and 12% | Population Healthy Nuclei (%) [6]: 73% and 80% | Population Hoechst High Intensity Objects (%) [6]: 2% and 1% | Population Membrane Permeable-Phenotype (%) [6]: 6% and 4% | Population Mitochondria Different-Phenotype (%) [6]: 2% and 1% | Population Mitotic Cells (%) [6]: 18% and 0% | Population Normal (%) [6]: 97% and 98% | Population Pyknosed Nuclei (%) [6]: 7% | Population Tubulin-Different-Phenotype (%) [6]: 4% and 1% | Total Cell Count [6]: 311 and 279
